# Screening data deposited in PubChem by several laboratories.
# VIM-2 inh = VIM-2 metallo-beta-lactamase inhibitors, primary screen, biochemical, epi-absorbance readout, Pseudomonas aeruginosa enzyme; AID 1527, 2009; purified VIM-2, nitrocefin hydrolysis, epi-absorbance fluorescence; 290,000 tested, 0.89% active; inhibition, % at 5.6 µM;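 active = inhibition above the mean of all tested compounds plus 3 SD, cutoff set per screening run, cut at about 7.5% in these data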;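 note: red hydrolysis product quenches plate fluorescence so inhibitors raise well fluorescence; 0% = enzyme with DMSO and 100% = DMSO without enzyme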
# CHT allo act = CHT positive allosteric modulators, primary screen, cell-based, membrane potential dye, choline EC20; High affinity choline transporter 1 (Homo sapiens), Q9GZV3; CHT-expressing cells; hits give high values; LV-AA mutant CHT in HEK293 cells; B-score at 10 µM; 310,000 tested, 0.49% active;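 active = initial fluorescence not abnormally high and integrated response B-score, plate-corrected, over 3 SD above library mean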
# CHT inh = inhibitors of human choline transporter CHT; B-score at 10 µM; 310,000 tested, 0.86% active; AID 488975, 2010; High affinity choline transporter 1 (Homo sapiens), Q9GZV3; CHT-expressing cells, membrane potential dye, choline response; hits give low values;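 active = B-score over 3 SD under the library average, and starting fluorescence ratio not unusually high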;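 note: choline stimulus applied at its EC90 after an EC20 pre-addition; B-score computed on integrated fluorescence ratio after choline addition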
# IMP-1 inhibitor = IMP-1 metallo-beta-lactamase inhibitors, primary screen, biochemical, epi-absorbance readout, Pseudomonas aeruginosa enzyme; metallo-beta-lactamase IMP-1 (Pseudomonas aeruginosa); purified IMP-1, nitrocefin hydrolysis, epi-absorbance fluorescence; inhibition, % at 5.6 µM; 290,000 tested, 0.45% active; AID 1556, 2009;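 active = inhibition above the mean plus 3 SD of all compounds in the same screening run, cut at about 4.5% in these data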;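 note: 0% = IMP-1 with DMSO and 100% = DMSO wells lacking enzyme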
#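 System: purified IMP-1 / Input: IMP-1 dispensed at 0.2 nM / Medium: 50 mM HEPES pH 7.1, 50 µM ZnSO4, 0.05% Brij 35 / Timing: 15 min enzyme–compound preincubation, then 25 min nitrocefin reaction, 25 °C / Technique: plate fluorescence quenching by hydrolysis product, ex 480/em 530 nm / Repeats: singlicate testing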
# TMEM16A inh = TMEM16A chloride channel inhibitors, primary screen, cell-based, HTS; 310,000 tested, 1.2% active; normalized B-score (activity score, 25-100; higher = stronger inhibition) at 10 µM; AID 588511, 2011; HEK293 TMEM16A/YFP iodide influx fluorescence, ionomycin; Anoctamin-1 (Mus musculus), Q8BHY3;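 active = ratio plate-corrected score three or more library SD toward inhibition, starting fluorescence score within five deviations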;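 note: score derived from kinetic fluorescence span divided by baseline fluorescence per well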
# TMEM16A act = TMEM16A chloride channel activators or potentiators, primary screen, cell-based, HTS; B-score at 10 µM; HEK293 TMEM16A/YFP-H148Q/I152L, iodide quench fluorescence; hits give low values; AID 623877, 2012; 340,000 tested, 0.3% active;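 active = fluorescence-ratio B-score plate-corrected deviation score at least 3 library SD below zero, with starting fluorescence score within 5 deviations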;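 note: channel opened by trigger with iodide after compound preincubation; score built on the fluorescence ratio of max minus min over baseline; more negative score means more quench and so TMEM16A activation or potentiation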
# TMEM16A reconf = TMEM16A chloride channel inhibitors, confirmation, cell-based, re-confirmation | shares compounds with TMEM16A inh | AID 652189, 2013 | HEK293 TMEM16A/YFP-H148Q, iodide quench fluorescence; ionomycin added to raise cell calcium | 2,300 tested, 39% active | inhibition, % at 10 µM;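 active = mean duplicate percent inhibition, scaled so buffer wells are 0 and the reference blocker 100, over three buffer SD above buffer mean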
# HEK293 Ca mobil = calcium mobilization in TMEM16A/YFP HEK293 cells, confirmation, counter-screen for TMEM16A inhibitor project | AID 652231, 2013 | shares compounds with TMEM16A inh | calcium response (% of ionomycin), % at 10 µM | Fluo4 calcium mobilization | 2,300 tested, 2% active;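 active = duplicate-averaged calcium signal over 20% of the ionomycin maximum, relative to buffer baseline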;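 note: each well's signal is peak minus trough fluorescence divided by its pre-addition baseline; 0% = buffer wells and 100% = ionomycin wells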
# YFP-HEK293 quench = iodide YFP quench changes in parental YFP-HEK293, counter-screen for TMEM16A inhibitor project, cell-based | YFP ratio F(max-min)/F0 at 10 µM | 2,300 tested, under 10 active | AID 652233, 2013 | ionomycin | shares compounds with TMEM16A inh;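 active = yellow fluorescent protein signal ratio exceeding the buffer control mean by over 5 SD of those controls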;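 note: ratio is mean of duplicate wells from kinetic YFP trace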
# ClC-1 inh = ClC-1 chloride channel inhibition, selectivity assay for TMEM16A inhibitor project, cell-based, voltage-dependent ClC-1 | ratio percent, % at 10 µM | 2,300 tested, under 10 active | shares compounds with TMEM16A inh | CHO ClC-1-YFP, iodide influx fluorescence quench; iodide control reads 0, buffer control 100;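 active = duplicate-mean ratio percent above the mean of iodide-only control wells, which defines zero, plus 5 of their SD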;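 note: higher percent means stronger block of ClC-1 iodide influx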
# Target sequence (P35524 whole entry, looked up): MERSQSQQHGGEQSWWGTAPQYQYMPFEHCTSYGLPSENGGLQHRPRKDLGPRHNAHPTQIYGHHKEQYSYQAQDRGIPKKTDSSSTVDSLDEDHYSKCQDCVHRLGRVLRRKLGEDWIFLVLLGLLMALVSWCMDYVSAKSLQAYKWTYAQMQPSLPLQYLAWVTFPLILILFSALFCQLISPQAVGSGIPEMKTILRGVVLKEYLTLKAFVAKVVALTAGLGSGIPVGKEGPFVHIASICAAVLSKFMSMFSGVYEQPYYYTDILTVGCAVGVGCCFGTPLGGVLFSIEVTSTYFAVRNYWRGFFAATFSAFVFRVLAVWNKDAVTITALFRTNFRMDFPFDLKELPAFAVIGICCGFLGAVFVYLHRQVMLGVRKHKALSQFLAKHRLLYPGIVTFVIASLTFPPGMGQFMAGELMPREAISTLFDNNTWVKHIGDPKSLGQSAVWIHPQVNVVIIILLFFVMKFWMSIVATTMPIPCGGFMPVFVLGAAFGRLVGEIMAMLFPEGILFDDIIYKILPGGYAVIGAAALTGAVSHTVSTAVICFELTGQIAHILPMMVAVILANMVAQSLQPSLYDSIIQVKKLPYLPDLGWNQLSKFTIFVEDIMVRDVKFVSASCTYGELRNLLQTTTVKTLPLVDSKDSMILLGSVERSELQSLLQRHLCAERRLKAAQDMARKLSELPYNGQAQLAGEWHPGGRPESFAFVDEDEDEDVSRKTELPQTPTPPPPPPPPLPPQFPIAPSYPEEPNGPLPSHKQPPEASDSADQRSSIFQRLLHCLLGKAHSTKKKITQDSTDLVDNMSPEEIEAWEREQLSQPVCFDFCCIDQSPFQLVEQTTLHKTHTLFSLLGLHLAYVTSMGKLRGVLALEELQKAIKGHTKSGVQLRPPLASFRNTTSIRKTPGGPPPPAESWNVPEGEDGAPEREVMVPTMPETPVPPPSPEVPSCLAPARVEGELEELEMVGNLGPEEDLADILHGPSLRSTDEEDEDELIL
# * = called active by the depositor; i = inactive; . = not tested or not shown. Rows were chosen to be rich in hits. Some 3.4% of all compounds tested hit in one or more screens of this group.
SMILES,VIM-2 inh,CHT allo act,CHT inh,IMP-1 inhibitor,TMEM16A inh,TMEM16A act,TMEM16A reconf,HEK293 Ca mobil,YFP-HEK293 quench,ClC-1 inh
Fc1ccc(NC(=S)NNc2ncc(C(F)(F)F)cc2Cl)c(F)c1,-4,i,i,-4,25*,i,30%*,i,-1,-14
O=C(NCCCSc1ccccc1)c1cc(Br)ccc1O,-3,i,i,-4,100*,i,52%*,i,-1.3,-24
CCn1c(SCC(=O)Nc2nc(-c3ccccc3)cs2)nnc1-c1ccccc1O,0,i,i,-1,100*,i,36%*,i,-0.83,-3
CCCCCc1ccc(C2=NNC(=O)CC2)cc1,1,i,i,-2,i,i,.,.,.,.
Cn1cc(/C=C2\SC(=O)N(c3ccc(O)cc3)C2=O)c2ccccc21,0,i,i,0,i,i,.,.,.,.
COCCNC(=O)C(c1ccc(C)cc1)N(C(=O)CCC(=O)Nc1ccccn1)c1ccccc1C (configuration not stated),-1,i,i,-2,i,i,.,.,.,.
COCC(N)(c1ccccc1)c1nc2ccccc2n1C (configuration not stated),9.0*,i,i,-3,25*,i,i,i,-1.2,-6
COc1ccccc1OCc1nc(C#N)c(N2CCCC2)o1,0,i,i,1,i,i,.,.,.,.
O=C(CSc1nnc(CNC(=O)c2c(F)cccc2F)o1)NCc1ccc(F)cc1,0,i,i,1,i,i,.,.,.,.
CC(=O)Nc1cccc(-c2cn3ccc(C)cc3n2)c1,-6,i,i,-4,i,i,.,.,.,.
CCN1CCN(c2cc(C)c3cc(NC(=S)N4CCN(c5ccccc5)CC4)ccc3n2)CC1,-3,i,i,-2,i,i,.,.,.,.
O=C(CSc1nnc(-c2ccncc2)n1Cc1ccco1)Nc1nc(-c2ccccc2)cs1,-2,i,i,-3,25*,i,30%*,i,-1.1,-6
CS(=O)(=O)c1ccc(C(=O)OCC(=O)N(CCc2ccccc2)Cc2ccccc2)cc1,.,i,i,.,i,i,.,.,.,.
CC(Oc1ccccc1)C(=O)Nc1ccc(S(=O)(=O)Nc2nccs2)cc1 (configuration not stated),-2,i,i,-2,i,i,.,.,.,.
CCOc1ccc(OCC)c(NC(=O)CCn2c(=O)oc3ccccc32)c1,-1,i,i,-2,100*,i,i,i,-1,-6
N#CC(c1ccc(F)cc1)c1ccc(C(=O)c2ccc(F)cc2)cc1 (configuration not stated),-3,i,i,-3,100*,i,28%*,i,-0.88,-14
CC(=O)c1cccc(NC(=S)NC(=O)c2cccc(Cl)c2)c1,-1,i,i,0,25*,i,i,28%*,-1.2,-6
COc1ccc(C2=NCC(CSc3nnc(-c4ccc5c(c4)OCO5)o3)S2)cc1 (configuration not stated),-3,i,i,-3,100*,i,i,i,-0.98,-8
